This note sets out measurements from the EternaBench riboswitch data.

This data set has as its system MS2 coat protein. In words: apparent Kd, MS2 coat protein; higher = weaker binding; RNA-MaP array; FMN 200 µM where present. In outline:
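Designs were transcribed by stalled E. coli RNA polymerase on Illumina sequencing-chip clusters. They were titrated with SNAP-549-labelled MS2 coat protein from 0.7 or 1.5 nM, doubling to 3 µM, without and then with constant ligand. Buffer: 100 mM Tris-HCl pH 7.5, 80 mM KCl, 4 mM MgCl2, BSA, DTT, yeast tRNA, Tween-20. Green signal was normalised to red-channel RNA signal and control-cluster median Fmax. Apparent Kd is the median of filtered per-cluster binding-curve fits.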

Setting [1] is: designed as: OFF switch for flavin mononucleotide, no ligand.
The mark [2] stands for this setting: ligand present: flavin mononucleotide, designed as: OFF switch for flavin mononucleotide.
Where [3] appears, read: designed as: ON switch for flavin mononucleotide, no ligand.
The mark [4] stands for this setting: ligand present: flavin mononucleotide, designed as: ON switch for flavin mononucleotide.

As to “GGAUAGGACAGAGGAUAUACGUGCUAGAGAUACUAGCAAAAUUUCCUCACAUGAGGAUCACCCAUGUAGAAGGCUUUCCUAUCG”, the “apparent Kd” value is, setting by setting: under setting [1], 6.3 nM; under setting [2], 37 nM.
“AUGCUAGUGUGAGGAUAUCAACAUGAGGAUCACCCAUGUUGGAAGUACACGACAUGCGGUACAGGUGAGAAGGUACAUUAGCAU”: the “apparent Kd” value reads like this: under setting [1], 27.4 nM; under setting [2], 53.2 nM.
As to “AUCUUGUAAGGAUAUCUUACAAGUGACUUCGGUCACAGUUAAGAGAAGGUACAUGAGGAUCACCCAUGUAUAAC”, the “apparent Kd” value under setting [1] is 26.4 nM and the “apparent Kd” value under setting [2] worked out at 23 nM.
As for “CCUGUCGCAUGAGGAUAUGGUCAGCUUUGCUGACCAGAAGGCAUGUCGAUAGACAUGAGGAUCACCCAUGUAGUAAAGACAGGA”, the “apparent Kd” value was determined as 831 nM under setting [3] and 57.3 nM under setting [4].
For “AGCUAGUCAGGAUAUACGAAAAUGUCAGAGGCUGUGAAGGGACAUGAGGAUCACCCAUGUAGAAGGGACUAGCA”, the “apparent Kd” value under setting [1] worked out at 96.8 nM and the “apparent Kd” value under setting [2] is 136 nM.
Turning to “GUUUUCGCAUGAGGAUAUGCUCGCAUUUCAAGAGCAGAAGGUAUGUCUAUAGACAUGAGGAUCACCCAUGUAUUUAACUUUGAA”, the “apparent Kd” value reads like this: under setting [3], 232 nM; under setting [4], 44.5 nM.
For the sequence “GGGAACAUCGGAGGAUAUCAUGUAAAUACAUGAGGAUCACCCAUGUCGAUGGAGACAUCGGAGAUUGAGAAGGCCGAUGUACCG”, the “apparent Kd” value was found to be 173 nM under setting [3] and 9.66 nM under setting [4].
Take “GUCAGCUCGUGAGGAUAUACAUCACUGCUUCGGCAGUGUAUUAAGUUCACAUGAGGAUCACCCAUGUAGAAGGCACGAGCUGAU”: the “apparent Kd” value was found to be 15.2 nM under setting [1] and 20.3 nM under setting [2].
For the sequence “GCUGUCGCAUGAGGAUAUGGUCAGCUUUGCUGACCAGAAGGCAUGUCAAUAGACAUGAGGAUCACCCAUGUAGUUCGGGCGGCU”, the “apparent Kd” value worked out at 849 nM under setting [3] and 76.1 nM under setting [4].
Regarding “ACUUGUAAGUAGAAGGCAGUCAUUAUAUUAAUCAUGUAGACAUGAGGAUCACCCAUGUAGAGUACUGAGGAUAUACAUCGAUAG”, the “apparent Kd” value under setting [1] came to 12.5 nM and the “apparent Kd” value under setting [2] stood at 9.85 nM.
With “AAGUGUAUAGGAUAUGCGUGGAAAAGGUGUAUUCACUAGCGACAUGAGGAUCACCCAUGUAGAAGGGUAUGUAA”, the “apparent Kd” value is, setting by setting: under setting [1], 124 nM; under setting [2], 64 nM.
As for “UUUAUAUUCAGAGGAUAUUAAUGUAGUAUAACAUAAGAAGGCUGUUUGUUUUGUAAAGUAAUUCUACAUGAGGAUCACCCAUGU”, the “apparent Kd” value runs as follows: under setting [3], 21.4 nM; under setting [4], 16.2 nM.
On to “AUUUAAAUGUCAGGAUAUGUCGGUAUAUACUCGGUAGAAGGGAUAAUUAUACUCAAGUACAUGAGGAUCACCCAUGUUAAAUCA”, for which the “apparent Kd” value reads like this: under setting [3], 21.1 nM; under setting [4], 14 nM.
As to “CCGGGCUAGGAGAAGGGCUAGAGUGUGAUAUAUUUGCCCGCGAGCACAUGAGGAUCACCCAUGUAGCAGGAUAUCCAAGCCGAU”, the “apparent Kd” value was 7.33 nM under setting [1] and 18 nM under setting [2].
As for “AACUCGUCAGGAUAUGCGCGCAGUUAAUACGCUUCGCAAUUGCAGAAGGGACAUGAGGAUCACCCAUGUAAAUA”, the “apparent Kd” value was determined as 32.1 nM under setting [1] and 33.1 nM under setting [2].
As for “UAUAUGUCAGGAUAUCGAUUGGAACGGAAUUCGGUUCUGGUUGAGAAGGGACAUGAGGAUCACCCAUGUUUUUC”, the “apparent Kd” value runs as follows: under setting [1], 36.2 nM; under setting [2], 222 nM.
With “AGUCAUACAGGAUAUACAUGAGGAUCACCCAUGUAAAUCCUAAAUGGGUGAUCCUCAUGUAGAAGGGUAUGACA”, the “apparent Kd” value under setting [1] came out at 20.7 nM and the “apparent Kd” value under setting [2] amounted to 17.1 nM.
For “AAAUAACCUAGCAAAAUUUCCUAACAUGAGGAUCACCCAUGUAGAAGGCUGUCCUAAAAUAGGACAGAGGAUAUACGUGCUAGG”, in that order: 5.01 nM and 7 nM.
With “AAACAUGUCCGAGGAUAUCUAGAAACAUUUUUAAGAGAAGGCGGACAUGAGGAUCACCCAUGUCUCUCCUCAUCAAAUCCAAGU”, the “apparent Kd” value under setting [1] was found to be 15.6 nM and the “apparent Kd” value under setting [2] worked out at 68 nM.
Turning to “UUAAUUAUACAAGGAUAUCUAUUGUAGUUUCGACUUACAUGAGGAUCACCCAUGUUAAUAUGUUUAGAGAAGGUGUAUUUUCAG”, the “apparent Kd” value is 98.3 nM under setting [3] and 61.1 nM under setting [4].
Turning to “CCGAGGCGAGGAUAUAUGAAGGACACAACAUUUAGGGUAAGACAUGAGGAUCACCCAUGUAGAAGGCGCGACGC”, the “apparent Kd” value under setting [1] is 63.4 nM and the “apparent Kd” value under setting [2] is 55.8 nM.
For “CGGUGACGUGUAGGAUAUGGCGCUGGGUUUUGCCCAGAAGGACAUGAGGAUCACCCAUGUGGUAGAGGGCUGGCGGCCGCCCGC”, in that order: 29.4 nM and 29.2 nM.
With “UUGGUUAUACAAGGAUAUCAAUUAUAUACACAUCCUACAUGAGGAUCACCCAUGUUUUAUUUUUUUGAGAAGGUGUAUUGUCGG”, the “apparent Kd” value under setting [3] came out at 22.4 nM and the “apparent Kd” value under setting [4] is 29 nM.
In the case of “ACCGUUGAAGCAGGAUAUUAUAGCGCCAGCGUAUAAGAAGGGCUUCAACAUGAGGAUCACCCAUGUUGGAGUACCUCAAAAGUG”, the “apparent Kd” value reads like this: under setting [1], 5.53 nM; under setting [2], 23.7 nM.
“CUUCAGUAAGGAUAUCAGCUUAGGAGGUUGGUAAUGAGAGCUGAGAAGGUACAUGAGGAUCACCCAUGUUAGUU”: the “apparent Kd” value by setting is: under setting [1], 20.3 nM; under setting [2], 33 nM.
As to “GUAUAUCACUAAGGAUAUCUGUAAUAUGUUGAAACAUGAGGAUCACCCAUGUUCAUGUAUUUAUAGGAGAAGGUAGAGAUAUAC”, the “apparent Kd” value stood at 4.34 nM under setting [3] and 4.15 nM under setting [4].
As to “AGCCUACAUGAGGAUCACCCAUGUCAGGAUAUCUCGCGACGUGUCGGGUUCACGUUGCAGAGAAGGGACUCGGG”, the “apparent Kd” value by setting is: under setting [1], 50.7 nM; under setting [2], 67.3 nM.
Turning to “AAUUGACACGUAGGAUAUCGCUCUAAUUAAACACGAGAAGGACGUACAUGAGGAUCACCCAUGUUAAAUGGUGUAGAUAAGUUG”, the “apparent Kd” value under setting [1] was 172 nM and the “apparent Kd” value under setting [2] turned out to be 479 nM.
As for “UAUAUUAUUAUAGGAUAUGGAUACGAUGCGUAUCCAGAAGGGUGAUUAUAAUAUAAUCUAUACAUGAGGAUCACCCAUGUUUAU”, the “apparent Kd” value came to 303 nM under setting [3] and 73.9 nM under setting [4].
Consider “AAAAAUCCAGCGCAGGAUAUCGCAGGGUGCACAUGAGGAUCACCCAUGUGUACCCAAACACCCUGCGAGAAGGGCGUUGGAAAAAA”, for which the “apparent Kd” value by setting is: under setting [3], 11.2 nM; under setting [4], 9.68 nM.
In the case of “GAGUUACAUGAGGAUCACCCAUGUGGUUGUGGAUAAGGAUAUAUGGUAGGAGGAGGAAUGAUAGAAGGUAUUAGGG”, the “apparent Kd” value was found to be 69 nM under setting [3] and 45.5 nM under setting [4].
As for “AUCAGCUCGUCAGGAUAUAUGUCACUGCGUCAGCAGUGUGGUAAGAUCACAUGAGGAUCACCCAUGUAGAAGGGACGAGCUGAU”, the “apparent Kd” value by setting is: under setting [1], 30.7 nM; under setting [2], 78.8 nM.
In the case of “AAAUUAAGAAGAGGAUAUUGACAUGAGGAUCACCCAUGUAUUUGGGAGUGUUUACUGAAUUCUUACGAGAAGGUUUACGAACUU”, the “apparent Kd” value under setting [1] worked out at 278 nM and the “apparent Kd” value under setting [2] was 211 nM.
Consider “UUAAUUAACAAGAAGGCUUACAUGAGGAUCACCCAUGUUGUACAUGGAUAAAGAGGAUAUUGCUAAUAAUUAUUUAUCUUAAUU”, for which the “apparent Kd” value under setting [1] was determined as 61.5 nM and the “apparent Kd” value under setting [2] was determined as 37.3 nM.
For the sequence “GGACGUCACUCAAACAAUUAAACAUGAGGAUCACCCAUGUCACAGGAUAUGGAUCCUAAUUGGAUCCAGAAGGGUGAGACGUCC”, the “apparent Kd” value was found to be 251 nM under setting [3] and 222 nM under setting [4].
For the sequence “AAAAAAAAAACUCAGGAUAUAGAUUGUUGAACAUGAGGAUCACCCAUGUAGUGAAAAGCGAAAAACUAGAAGGGAGGAAAAAAAAA”, the “apparent Kd” value was found to be 82.5 nM under setting [3] and 46 nM under setting [4].

As a reminder, the apparent Kd is a dissociation constant that holds for the conditions of the assay.
